Screening results from PubChem BioAssay.
An excerpt weighted towards active compounds, which were near 4.3% of everything screened.
SR-BI DiI-HDL act: activators of SR-BI mediated DiI-HDL uptake, primary screen, ldlA[mSR-BI] CHO cells, DiI fluorescence | activation, % at 12.5 µM | actives 0.096% (n = 320,000) | 3 h; 100 = double the neutral-control signal;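 active means mean replicate activation of at least 60% and every replicate at or above 60%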;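 further: 0% = median plate neutral-control signal and 100% = twice that signal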
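Material: SR-BI-overexpressing, LDLR-lacking CHO cells | Dosing: Single compound concentration, delivered by pin transfer | Probe or stimulus: Labelled HDL, 10 µg/mL | Signal: Bottom-read cell fluorescence after medium removal, ex 550/em 595 nm | Schedule: 3 h, 37 °C | Evaluation: HDL uptake via cellular fluorescence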
SR-BI DiI inh: inhibitors of SR-BI mediated HDL lipid uptake, primary screen, ldlA[mSR-BI] cells, fluorescence, single point; inhibition, % at 12.5 µM; ldlA[mSR-BI] CHO cells, DiI-HDL uptake fluorescence, 3 h; actives 0.96% (n = 320,000); AID 488896, 2010;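 active means mean replicate inhibition of at least 70% and a set share of replicates each scoring 70 or more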;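 further: 0% = median of neutral control wells and 100% = median of positive control wells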
Target sequence (Q61009 whole entry, looked up): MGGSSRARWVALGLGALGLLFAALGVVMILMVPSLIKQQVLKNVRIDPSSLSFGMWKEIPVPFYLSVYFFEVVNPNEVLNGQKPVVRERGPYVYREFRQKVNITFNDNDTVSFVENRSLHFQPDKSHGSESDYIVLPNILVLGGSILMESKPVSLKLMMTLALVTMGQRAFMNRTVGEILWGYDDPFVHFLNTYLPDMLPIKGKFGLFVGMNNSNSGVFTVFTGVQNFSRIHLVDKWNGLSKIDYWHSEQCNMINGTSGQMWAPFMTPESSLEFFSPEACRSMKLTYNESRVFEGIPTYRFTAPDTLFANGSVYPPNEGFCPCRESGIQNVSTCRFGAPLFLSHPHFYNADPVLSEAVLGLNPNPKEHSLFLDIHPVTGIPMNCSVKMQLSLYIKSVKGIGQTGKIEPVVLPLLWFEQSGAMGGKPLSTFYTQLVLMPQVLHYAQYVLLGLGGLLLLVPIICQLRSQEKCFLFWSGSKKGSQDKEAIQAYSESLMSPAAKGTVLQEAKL
SMARCA2 act: SMARCA2 (BRM) function activators, primary screen, cell-based, luminescence, high throughput; MG213 cells, MMTV-luciferase reporter, dexamethasone, overnight; activation, % at 9.1 µM; actives 1% (n = 370,000); in the data active means activation above about 7.8%;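 further: 0% = vehicle wells and 100% = reference activator wells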
CR mimetic SO: reduction of superoxide in aged yeast, primary screen, HTS; S. cerevisiae aged cells, superoxide DHE fluorescence; stronger effect = lower value; superoxide response (% of plate mean), % at 10 µM; actives 0.18% (n = 330,000); AID 2690, 2010;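 active means superoxide response under a set limit, about three screen SD below normal, cut at about 65% in these data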;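 further: yeast aged for seven days with compound at 30 °C before DHE staining; 100% = average MFI of all compound-treated wells on the plate with controls excluded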
AHR activator: AHR activators, primary screen, cell-based, luminescence, luciferase reporter, human. Aryl hydrocarbon receptor (Homo sapiens), P35869. AHR-responsive luciferase reporter cells. activation, % at 5 µM. AID 2796, 2010. actives 2.5% (n = 320,000); in the data active means activation above about 47%;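 further: 0% = vehicle wells and 100% = reference agonist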
Lipid droplet: inhibitors of hepatocyte lipid droplet formation, primary screen, imaging, high-throughput imaging, BODIPY stain | AML12 mouse hepatocytes, oleate lipid droplets | inhibition, % at 6.5 µM | actives 0.4% (n = 240,000);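 active means lipid droplet intensity inhibited by at least 50%, with more than 500 cells counted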
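Material – AML12 mouse liver cells · Also added – oleate loading, 100 µM · Compound dosing – 6.5 µM single-point dosing · Times – overnight treatment with compound plus oleate · Measured by – fluorescence imaging, 20x objective, two fields per well · Read-out – percent inhibition of filter-corrected integrated lipid droplet intensity per well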
Starred values were filed as active, the others as inactive; nt = no result shown.

SMILES	SR-BI DiI-HDL act	SR-BI DiI inh	SMARCA2 act	CR mimetic SO	AHR activator	Lipid droplet
c1ccc2nc(-c3nc4ccccc4o3)ccc2c1	19	-19	-1	91	90*	5
O=C(C[n+]1ccccc1)N/N=C/c1ccccc1[N+](=O)[O-]	-4	4	3	96	-1	-1
CCC(C)[C@H](NC(=O)[C@H](CC(C)C)NC(=O)OC(C)(C)C)C(=O)N[C@@H](Cc1ccccc1)C(=O)OC (some centres not stated)	nt	nt	-1	nt	nt	nt
CC1CCN(C2=C(NS(=O)(=O)c3ccccc3)C(=O)c3ccccc3C2=O)CC1	nt	nt	7.8*	142	6	35
O=C1CC(c2c[nH]c3ccccc23)C(=O)N1c1ccccc1 (configuration not stated)	8	-8	2	93	1	-4
CCn1nc(NC(=O)c2cccnc2)c2cc3cccc(C)c3nc21	-43	43	1	100	68*	nt
COc1cccc(N(C(C)=O)c2nc(C)cc(C)c2C#N)c1	7	-7	-2	101	9	-17
CCN1CCN(Cc2ccc(NC(=O)c3cc(NC(=O)c4cc(C)on4)cc(OC)c3)cc2C(F)(F)F)CC1	1	-1	4	105	5	nt
CNC(C)C#Cc1ccc2c(=O)c3c(OC)cccc3oc2c1 (configuration not stated)	nt	nt	nt	105	97*	nt
COc1ccc(C=Nn2c(-c3ccc(F)cc3)n[nH]c2=S)cc1OCc1ccccc1	nt	nt	0	nt	nt	nt
CCOC(=O)[C@@]12CCCC3=C1N(CCC3)C(=O)[C@H]2CC(=O)N1CCCC1	nt	nt	-2	nt	nt	nt
N#CC1=C(S)N(c2ccccc2)C(c2cccs2)NC1=O (configuration not stated)	13	-13	1	91	1	23
O=C1C=C(c2ccccc2)C[C@@H](c2ccc(Cl)cc2)C1	-36	36	0	121	2	nt
O=C(Cn1nc(C(F)(F)F)c2c1CCCC2)Nc1ccc2c(c1)OCO2	1	-1	-1	98	50*	-4
O=C(O)c1c2c(nc3ccccc13)/C(=C/c1ccc(O)cc1)CC2	10	-10	0	116	0	-6
CC(C)[C@H](NC(=O)c1ccc(Cl)c(Cl)c1)C(=O)N1CCC[C@H]1C(=O)NCCc1ccccc1Cl	nt	nt	-3	nt	nt	nt
CCN(CC)C(=O)c1c(NC(=O)c2ccccc2)sc(C)c1C	-7	7	-4	95	23	13
Cc1ccc(Cn2cc(COC(=O)Nc3ccc(F)cc3)nn2)cc1	nt	nt	0	nt	nt	nt
CCOC(=O)c1c(C)[nH]c(C(=O)N/N=C\c2ccccc2O)c1C	-85	85*	-2	88	5	-27
O=C(c1ccco1)N1CCN(C(=O)c2ccco2)CC1	nt	nt	-3	nt	nt	nt
O=C(Nc1cccc(Cl)c1)c1ccc(NCCCN2CCOCC2)c([N+](=O)[O-])c1	-71	71*	2	101	15	nt
O=C(Nc1ccc(N2CCOCC2)cc1)c1cccc(S(=O)(=O)N2CCCCC2)c1	-80	80*	4	nt	nt	9
COC(=O)[C@H]1C[C@@]2(N3CCCCC3)c3ccccc3N(S(=O)(=O)c3ccccc3)[C@H]2N1	nt	nt	-4	nt	nt	nt
COc1ccc(Cl)cc1N(C(C)=O)c1nc(C)cc(C)c1C#N	9	-9	0	93	54*	-17
CC(C)C(c1nnnn1Cc1ccccc1)N(CCCO)Cc1cc2cc3c(cc2[nH]c1=O)OCO3 (configuration not stated)	11	-11	-1	89	64*	nt
SMILES	SR-BI DiI-HDL act	SR-BI DiI inh	SMARCA2 act	CR mimetic SO	AHR activator	Lipid droplet
O=C(c1cccc(I)c1)N1CCC(Oc2cccnc2)CC1	nt	nt	0	nt	nt	nt
N#Cc1c(N)nc2c(c1N)CC(=O)N2c1ccccc1-c1ccccc1	nt	nt	0	99	7	nt
CCOc1ccccc1NC(=O)c1ccc(S(=O)(=O)N2CCCCC2)cc1	-76	76*	-3	115	9	5
COc1cc2cc(-c3ccc(O)cc3O)nc(C)c2cc1OC	-47	47	4	102	48*	0
COc1cccc2sc(NN)nc12	4	-4	-1	95	33	5
N#Cc1ccc(-c2csc(NC3=NCCCCC3)n2)cc1	-75	75*	4	nt	nt	-18
CN1OC[C@@H]2CN3C(=Nc4cc(C(F)(F)F)cc(C(F)(F)F)c4)Sc4ccccc4[C@@H]3C[C@@H]21	nt	nt	-5	nt	nt	nt
Cc1ccc(NCC(=O)N/N=C\c2cccc(O)c2)cc1	-10	10	-3	115	65*	-7
COc1ccc(/C=C/C(=O)NC(=S)NCCc2ccc(OC)c(OC)c2)cc1	-83	83*	0	101	4	nt
Cc1ccc(/C=C/C(=O)c2cc(Br)ccc2OC(=O)c2ccco2)cc1	-5	5	-1	95	9	-27
COc1ccc(Cn2nnnc2CN2CCC(O)(c3ccc(F)cc3)CC2)cc1	2	-2	6	100	1	-32
COc1ccc(/C=N\Nc2ncc(F)c(N3CCOCC3)n2)cc1OC	-16	16	-1	107	59*	-4
Cc1c(C)n(C)c2ccc(C(=O)NCCCN3CCCC3)cc12	nt	43	2	82	-1	-16
O=c1oc2ccc3ccccc3c2cc1-c1nnc(-c2cccs2)o1	-15	15	1	100	52*	-14
CCOC(=O)c1c(C)[nH]c(C(=O)N/N=C/c2cc([N+](=O)[O-])ccc2O)c1C	-86	86*	-1	97	9	-20
CCN(CC)C(=O)C1CCCN(c2ccc([N+](=O)[O-])cc2[N+](=O)[O-])C1 (configuration not stated)	-3	3	-1	112	0	1
CCCOc1ccc(N2C(=O)CC(SC(=NCC)NCC)C2=O)cc1 (configuration not stated)	-13	13	1	113	-2	-1
O=C(CSc1nc2ccccc2s1)NNC(=S)Nc1ccc(Br)cc1	5	-5	0	108	53*	nt
Cc1ccc(C(=O)NCCNc2ccc([N+](=O)[O-])cc2C(F)(F)F)cc1	-23	23	-3	101	10	6
C#CCCCN([C@H](C(=O)OC)C(C)C)S(=O)(=O)c1ccccc1Br	nt	nt	0	nt	nt	nt
COc1ccc(NC(=O)NNC(=O)c2cc3ccccc3cc2O)cc1	nt	96*	-2	110	14	-8
O=C(CSc1ccsc1[N+](=O)[O-])NCCc1ccccc1	2	-2	4	117	48*	1
O=C(NNC(=O)c1cc2ccccc2cc1O)NC1CCCCC1	-115	115*	-1	105	nt	1
COc1ccc(C(=O)NCC(=O)N=Nc2c(O)n(Cc3ccccc3)c3ccccc23)cc1OC	-46	46	-1	80	0	2
CCC(CO)Nc1cccc2c1S(=O)(=O)N(Cc1cn(Cc3ccc(F)cc3)nn1)Cc1ccccc1O2 (configuration not stated)	nt	nt	-2	nt	nt	nt
O=C1N/C(=C\c2ccsc2)C(=O)N1Cc1ccc(F)cc1	-3	3	-4	111	-2	-2
